Measured values of several laboratories.
Lines come from different studies, so protocols differ.

With `COc1ccc2c(Cc3ccccc3F)c3[n+](cc2c1OC)CCc1cc2c(cc1-3)OCO2.[Br-]` the AUC(0-inf) was 125 ng·h/mL (rat, plasma; intravenous, 5 mg/kg).
`CCOC(=O)[C@@]12C[C@@H]1[C@@H](n1ccc3c(NC)nc(C#Cc4ccc(Cl)s4)nc31)[C@H](O)[C@@H]2O` has an AUC(0-inf) of 371 ng·h/mL (male Sprague-Dawley rat, plasma; oral, 10 mg/kg).
`CNCc1cc(-c2ccccc2F)n(S(=O)(=O)c2cccnc2)c1` gave an AUC(0-inf) of 645 ng·h/mL (Sprague-Dawley rat, plasma; oral, 10 mg/kg).
For `COc1ccc2c(=O)n(C)c(-c3ccccc3)nc2c1`, the AUC(0-inf) was 857 ng·h/mL (male Sprague-Dawley rat, plasma; intravenous, 2 mg/kg).
`Cc1c(-c2ccccc2)cccc1N1C(=O)c2cc(CN[C@H](C(=O)O)C(C)O)c(OCc3cccc(C#N)c3)cc2C1=O` (stereo partly drawn) gave an AUC(0-inf) of 3260 ng·h/mL (Sprague-Dawley rat, plasma; intravenous, 5 mg/kg).
`CCc1cc(C(=O)NC)c2nccc(N3CCc4c(cc(Cn5ccnc5)cc4-c4cn(C)nc4C(F)(F)F)C3=O)c2c1` gave an AUC(0-inf) of 117000 ng·h/mL (male Sprague-Dawley rat, plasma; oral, 100 mg/kg).
With `O=C(Nc1ccc(-c2nc(-c3ccc(Cl)cc3)no2)cc1)C1CC(=O)N(Cc2ccco2)C1` (stereo not drawn) the AUC(0-inf) was 12500 ng·h/mL (male Wistar rat, brain; intraperitoneal, 10 mg/kg).
`Oc1c(Br)cc(Cl)c2cccnc12` gave an AUC(0-inf) of 1200 ng·h/mL (Sprague-Dawley rat, plasma; intravenous, 2 mg/kg).
`COCCOC(=O)C1=C(C)NC(C)=C(C(=O)OC(C)C)C1c1cccc([N+](=O)[O-])c1` (stereo not drawn) has an AUC(0-inf) of 502 ng·h/mL (male Sprague-Dawley rat, plasma; oral, 12 mg/kg).
The AUC(0-inf) of `COc1nc(-c2cc(C)c(N[C@@H](C)c3cc(F)cc(F)c3)nn2)ccc1-n1cnc(C)c1` is reported as 31900 ng·h/mL (male Sprague-Dawley rat, plasma; oral, 5 mg/kg, single dose).
The AUC(0-inf) of `CCc1nc(C(N)=O)c(Nc2ccc(N3CCC(N4CCN(C)CC4)CC3)c(OC)c2)nc1NC1CCOCC1` is reported as 11500 ng·h/mL (male Sprague-Dawley rat, plasma; oral, 10 mg/kg).
`COc1cc2c3c(n(CCCN4CCOCC4)c(=O)c2cc1OC)-c1cc2c(cc1C3=O)OCO2` has an AUC(0-inf) of 421 ng·h/mL (male Fischer 344 rat, plasma; intravenous, 24 mg/m², single dose).
`COc1ccc2c(Cc3ccccc3F)c3n(c(=O)c2c1OC)CCc1cc2c(cc1-3)OCO2` has an AUC(0-inf) of 7960 ng·h/mL (rat, plasma; oral, 5 mg/kg).
The AUC(0-inf) of `O=C(Nc1cc(F)c(F)c(F)c1)c1ccc(F)c(S(=O)(=O)NCc2cccc(B(O)O)c2)c1` is reported as 37.6 ng·h/mL (male Sprague-Dawley rat, plasma; oral, 20 mg/kg).
The AUC(0-inf) of `CCc1cc(OC)c2nccc(N3CCc4c(cc(Cn5ccnc5)cc4-c4cn(C)nc4C(F)(F)F)C3=O)c2c1` is reported as 955 ng·h/mL (male Sprague-Dawley rat, plasma; intravenous, 3 mg/kg).
